Test results as given in ChEMBL document CHEMBL1649115, “Enhanced susceptibility to antifungal oligopeptides in yeast strains overexpressing ABC multidrug efflux pumps” (Antimicrob Agents Chemother, 2008).
Converted amounts (≈) assume the structure as drawn. Non-standard residues stand in square brackets, D forms with d. Residues, ends and D or L forms follow the SMILES beside them. Phe(3-F) = N[C@@H](Cc1cccc(F)c1)C(=O)O

Key:
Saccharomyces cerevisiae [1] = experiment: Antifungal activity against wild type Saccharomyces cerevisiae ATCC 9763 in YNPG-proline medium after 24 hrs by microdilution method; type: functional; details: ATCC 9763, 24 h
Saccharomyces cerevisiae [2] = experiment: Antifungal activity against Saccharomyces cerevisiae AD12345678 in YNPG-proline medium after 24 hrs by microdilution method; type: functional; details: AD12345678, 24 h
Saccharomyces cerevisiae [3] = experiment: Antifungal activity against Saccharomyces cerevisiae ADCDR1 expressing Candida albicans CDR1 efflux pump in YNPG-proline medium after 24 hrs by microdilution method; type: functional; details: ADCDR1, 24 h
Saccharomyces cerevisiae [4] = experiment: Antifungal activity against Saccharomyces cerevisiae ADCDR2 expressing Candida albicans CDR2 efflux pump in YNPG-proline medium after 24 hrs by microdilution method; type: functional; details: ADCDR2, 24 h
Saccharomyces cerevisiae [5] = experiment: Antifungal activity against Saccharomyces cerevisiae ADMDR1 expressing Candida albicans MDR1 efflux pump in YNPG-proline medium after 24 hrs by microdilution method; type: functional; details: ADMDR1, 24 h
Candida albicans [6] = experiment: Antifungal activity against wild type Candida albicans 10261 in RPMI-1640 buffered medium after 24 hrs by microdilution method; type: functional; details: Candida albicans, 10261, 24 h; read-out: MIC
Summary of the method: (§1)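 C. albicans cells were grown in 2% glucose, 1% yeast extract, 1% Bacto peptone medium before testing. […] CARE-2 fingerprinting confirmed that each pair is a single strain.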

Candida albicans [7] = experiment: Antifungal activity against fluconazole sensitive Candida albicans isolate Gu4 in RPMI-1640 buffered medium after 24 hrs by microdilution method; type: functional; details: Candida albicans, isolate Gu4, 24 h; read-out: MIC; summary of the method: as §1
Candida albicans [8] = experiment: Antifungal activity against fluconazole resistant Candida albicans isolate Gu5 overexpressing CDR1 and CDR2 in RPMI-1640 buffered medium after 24 hrs by microdilution method; type: functional; details: isolate Gu5, 24 h
Summary of the method: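 C. albicans cells were grown in 2% glucose, 1% yeast extract, 1% Bacto peptone medium before testing. CARE-2 fingerprinting confirmed that each pair is a single strain.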

Candida albicans [9] = experiment: Antifungal activity against fluconazole sensitive Candida albicans isolate B3 in RPMI-1640 buffered medium after 24 hrs by microdilution method; type: functional; details: Candida albicans, isolate B3, 24 h; read-out: MIC; summary of the method: as §1
Candida albicans [10] = experiment: Antifungal activity against fluconazole resistant Candida albicans isolate B4 overexpressing MDR1 in RPMI-1640 buffered medium after 24 hrs by microdilution method; type: functional; details: Candida albicans, isolate B4, 24 h; read-out: MIC; summary of the method: as §1
Saccharomyces cerevisiae [11] = experiment: Drug uptake in Saccharomyces cerevisiae AD12345678 at 200 uM pretreated for 10 mins measured after 60 mins by fluorescamine staining; type: ADME, organism-based; details: in vivo, 1 h
Saccharomyces cerevisiae [12] = experiment: Drug uptake in Saccharomyces cerevisiae ADCDR1 expressing Candida albicans CDR1 efflux pump at 200 uM pretreated for 10 mins measured after 60 mins by fluorescamine staining; type: ADME, organism-based; details: in vivo, 1 h
Saccharomyces cerevisiae [13] = experiment: Drug uptake in Saccharomyces cerevisiae ADCDR2 expressing Candida albicans CDR2 efflux pump at 200 uM pretreated for 10 mins measured after 60 mins by fluorescamine staining; type: ADME, organism-based; details: in vivo, 1 h
Saccharomyces cerevisiae [14] = experiment: Drug uptake in Saccharomyces cerevisiae ADMDR1 expressing Candida albicans MDR1 efflux pump at 200 uM pretreated for 10 mins measured after 60 mins by fluorescamine staining; type: ADME, organism-based; details: in vivo, 1 h
Saccharomyces cerevisiae [15] = experiment: Prodrug stability in wild type Saccharomyces cerevisiae ATCC 9763 assessed as compound cleavage rate measured per mg of protein; type: ADME, organism-based; details: in vivo
Saccharomyces cerevisiae [16] = experiment: Prodrug stability in Saccharomyces cerevisiae AD12345678 assessed as compound cleavage rate measured per mg of protein; type: ADME, organism-based; details: in vivo
Saccharomyces cerevisiae [17] = experiment: Prodrug stability in Saccharomyces cerevisiae ADCDR1 expressing Candida albicans CDR1 efflux pump assessed as compound cleavage rate measured per mg of protein; type: ADME, organism-based; details: in vivo
Saccharomyces cerevisiae [18] = experiment: Prodrug stability in Saccharomyces cerevisiae ADCDR2 expressing Candida albicans CDR2 efflux pump assessed as compound cleavage rate measured per mg of protein; type: ADME, organism-based; details: in vivo
Saccharomyces cerevisiae [19] = experiment: Prodrug stability in Saccharomyces cerevisiae ADMDR1 expressing Candida albicans MDR1 efflux pump assessed as compound cleavage rate measured per mg of protein; type: ADME, organism-based; details: in vivo
Candida albicans [20] = experiment: Prodrug stability in wild type Candida albicans 10261 assessed as compound cleavage rate measured per mg of protein; type: ADME, organism-based; details: in vivo
Candida albicans [21] = experiment: Prodrug stability in fluconazole sensitive Candida albicans isolate Gu4 assessed as compound cleavage rate measured per mg of protein; type: ADME, organism-based; details: in vivo
Summary of the method: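 Oligopeptides were incubated with cell extracts of the yeast cells, and their hydrolytic enzymes cleaved them. The amino acids released were quantified by the Cd-ninhydrin method.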

Candida albicans [22] = experiment: Prodrug stability in fluconazole sensitive Candida albicans isolate B3 assessed as compound cleavage rate measured per mg of protein; type: ADME, organism-based; details: in vivo
Saccharomyces cerevisiae [23] = experiment: Antifungal activity against wild type Saccharomyces cerevisiae ATCC 9763 in YNPG medium containing 1 mg/ml […] after 24 hrs by microdilution method; type: functional; details: ATCC 9763, 24 h
Saccharomyces cerevisiae [24] = experiment: Antifungal activity against Saccharomyces cerevisiae AD12345678 in YNPG medium containing 1 mg/ml […] after 24 hrs by microdilution method; type: functional; details: AD12345678, 24 h
Saccharomyces cerevisiae [25] = experiment: Antifungal activity against Saccharomyces cerevisiae ADCDR1 expressing Candida albicans CDR1 efflux pump in YNPG medium containing 1 mg/ml […] after 24 hrs by microdilution method; type: functional; details: ADCDR1, 24 h
Saccharomyces cerevisiae [26] = experiment: Antifungal activity against Saccharomyces cerevisiae ADCDR2 expressing Candida albicans CDR2 efflux pump in YNPG medium containing 1 mg/ml […] after 24 hrs by microdilution method; type: functional; details: ADCDR2, 24 h
Saccharomyces cerevisiae [27] = experiment: Antifungal activity against Saccharomyces cerevisiae ADMDR1 expressing Candida albicans MDR1 efflux pump in YNPG medium containing 1 mg/ml […] after 24 hrs by microdilution method; type: functional; details: ADMDR1, 24 h

SMILES	MIC (Saccharomyces cerevisiae [1])	MIC (Saccharomyces cerevisiae [2])	MIC (Saccharomyces cerevisiae [3])	MIC (Saccharomyces cerevisiae [4])	MIC (Saccharomyces cerevisiae [5])	MIC (Candida albicans [6])	MIC (Candida albicans [7])	MIC (Candida albicans [8])	MIC (Candida albicans [9])	MIC (Candida albicans [10])	Drug uptake (Saccharomyces cerevisiae [11])	Drug uptake (Saccharomyces cerevisiae [12])	Drug uptake (Saccharomyces cerevisiae [13])	Drug uptake (Saccharomyces cerevisiae [14])	Stability (Saccharomyces cerevisiae [15])	Stability (Saccharomyces cerevisiae [16])	Stability (Saccharomyces cerevisiae [17])	Stability (Saccharomyces cerevisiae [18])	Stability (Saccharomyces cerevisiae [19])	Stability (Candida albicans [20])	other results
CC(C)C[C@H](NC(=O)[C@@H](N)COCCN)C(=O)NCC(=O)O	8 µg/mL (≈ 25.1 µM)	4 µg/mL (≈ 12.6 µM)	1 µg/mL (≈ 3.14 µM)	1 µg/mL (≈ 3.14 µM)	4 µg/mL (≈ 12.6 µM)	128 µg/mL (≈ 402 µM)	256 µg/mL (≈ 804 µM)	16 µg/mL (≈ 50.3 µM)	64 µg/mL (≈ 201 µM)	32 µg/mL (≈ 101 µM)											
CCC[C@H](N)C(=O)N[C@@H](CNC(=O)/C=C/C(=O)OC)C(=O)O	4 µg/mL (≈ 12.7 µM)	4 µg/mL (≈ 12.7 µM)	0.5 µg/mL (≈ 1.59 µM)	1 µg/mL (≈ 3.17 µM)	4 µg/mL (≈ 12.7 µM)	2 µg/mL (≈ 6.34 µM)	2 µg/mL (≈ 6.34 µM)	0.125 µg/mL (≈ 0.396 µM)	4 µg/mL (≈ 12.7 µM)	4 µg/mL (≈ 12.7 µM)	0.96 nmol/min/mg	1.86 nmol/min/mg	1.56 nmol/min/mg	1.02 nmol/min/mg	14 nmol/min	14 nmol/min	14 nmol/min	14 nmol/min	14 nmol/min	20 nmol/min	Stability (Candida albicans [21]): 20 nmol/min; Stability (Candida albicans [22]): 20 nmol/min
CCC[C@H](NC(=O)[C@@H](N)CCCCN)C(=O)N[C@@H](CNC(=O)/C=C/C(=O)OC)C(=O)O [listing 1 of 2 here]											0.79 nmol/min/mg	1.61 nmol/min/mg	1.18 nmol/min/mg	0.81 nmol/min/mg	14 nmol/min	14 nmol/min	14 nmol/min	14 nmol/min	14 nmol/min	20 nmol/min	Stability (Candida albicans [21]): 20 nmol/min; Stability (Candida albicans [22]): 20 nmol/min
CCC[C@H](NC(=O)[C@@H](N)CCCCN)C(=O)N[C@@H](CNC(=O)/C=C/C(=O)OC)C(=O)O [listing 2 of 2 here]	32 µg/mL (≈ 72.2 µM)	32 µg/mL (≈ 72.2 µM)	4 µg/mL (≈ 9.02 µM)	8 µg/mL (≈ 18 µM)	32 µg/mL (≈ 72.2 µM)	8 µg/mL (≈ 18 µM)	4 µg/mL (≈ 9.02 µM)	1 µg/mL (≈ 2.25 µM)	8 µg/mL (≈ 18 µM)	8 µg/mL (≈ 18 µM)											
C[C@H](N)C(=O)N[C@@H](C)C(=O)N[C@@H](C)C(=O)O											3.15 nmol/min/mg	5.3 nmol/min/mg	4.74 nmol/min/mg	2.91 nmol/min/mg							
NC(CC(=O)NO)C(=O)O (centres undefined)						256 µg/mL (≈ 1730 µM)	256 µg/mL (≈ 1730 µM)	128 µg/mL (≈ 864 µM)	256 µg/mL (≈ 1730 µM)	256 µg/mL (≈ 1730 µM)	1.54 nmol/min/mg	2.25 nmol/min/mg	1.69 nmol/min/mg	1.25 nmol/min/mg							MIC (Saccharomyces cerevisiae [23]): 256 µg/mL (≈ 1730 µM); MIC (Saccharomyces cerevisiae [24]): 256 µg/mL (≈ 1730 µM); MIC (Saccharomyces cerevisiae [25]): 64 µg/mL (≈ 432 µM); MIC (Saccharomyces cerevisiae [26]): 64 µg/mL (≈ 432 µM); MIC (Saccharomyces cerevisiae [27]): 128 µg/mL (≈ 864 µM)
CSCC[C@H](NC(=O)[C@@H](N)CCSC)C(=O)N[C@@H](Cc1cccc(F)c1)C(=O)O (H-Met-Met-[Phe(3-F)]-OH)	256 µg/mL (≈ 575 µM)	512 µg/mL (≈ 1150 µM)	32 µg/mL (≈ 71.8 µM)	32 µg/mL (≈ 71.8 µM)	256 µg/mL (≈ 575 µM)	128 µg/mL (≈ 287 µM)	128 µg/mL (≈ 287 µM)	32 µg/mL (≈ 71.8 µM)	128 µg/mL (≈ 287 µM)	128 µg/mL (≈ 287 µM)	0.64 nmol/min/mg	1.11 nmol/min/mg	1.23 nmol/min/mg	0.67 nmol/min/mg	14 nmol/min	14 nmol/min	14 nmol/min	14 nmol/min	14 nmol/min	20 nmol/min	Stability (Candida albicans [21]): 20 nmol/min; Stability (Candida albicans [22]): 20 nmol/min
